Assays:
PANC-1 [1] = test: Cytotoxicity against human PANC-1 cells assessed as inhibition of cell viability at upto 100 uM incubated for 24 hrs by MTT assay; assay type: toxicity, cell-based; settings: panc-1, 24 h
How it was run: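 PANC-1 cells seeded at 9 × 10³ per well, triplicate, 24 h at 37 °C, 5% CO₂. Treated with 5, 10, 20, 40, 60, 80 and 100 μM for another day. MTT (5 mg mL⁻¹ stock) 3 h at 37 °C, plates centrifuged, formazan dissolved in DMSO 30 min dark, A570. Viability compared by one-way ANOVA with Tukey test.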

[2] = Inhibition of porcine pancreatic alpha-amylase using starch as substrate preincubated for 10 min followed by substrate addition and measured after 20 min by absorbance based analysis; set-up: species or system Sus scrofa
How it was run: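 Porcine α-amylase (1 U mL⁻¹) pre-incubated with compound 10 min at 25 °C in phosphate buffer pH 6.8. 1% starch added, then 15 min at 37.5 ± 2 °C. Quenched with DNS reagent, heated 70 °C 20 min, diluted with buffer, A540 read, in triplicate. Final concentrations 100–1 μM from DMSO dilutions; IC50 from a linear fit of % inhibition at y = 50.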

[3] = target: alpha-glucosidase (Saccharomyces cerevisiae); test: Inhibition of Saccharomyces cerevisiae alpha-glucosidase using 4-nitrophenyl-alpha-D-glucopyranoside as substrate incubated with compound for 15 to 20 min by absorbance based analysis
PANC-1 [4] = test: Antioxidant activity in human PANC-1 cells assessed as decrease in high glucose induced ROS production by measuring minimum fractional index at 5 uM incubated for 24 hrs by DCFDA-staining based flow cytometry analysis; assay type: functional
How it was run: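 PANC-1 cells (1 × 10⁵/well) grown 24 h at 37 °C, 5% CO₂, then pre-treated 1 h with 5 μM compound. Exposed to glucose (stated 10 μM) for 23 h. Stained with 10 μM DCFH-DA for 30 min at 37 °C, rinsed, and ROS read by flow cytometry as DCFDA/FITC mean fluorescence intensity.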

[5] = Toxicity against STZ-induced diabetic Wistar rat model assessed as body weight loss at 10 mg/kg, po measured on day 14; assay type: organism-based; settings: in vivo, 336 h, time 14 day
How it was run: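 STZ given on day 1; oral treatment started day 14, with vehicle 0.5% CMC in controls. Six groups: normal, vehicle, STZ, STZ + two test compounds, STZ + pioglitazone. Blood glucose (tail puncture, glucometer) and body weight recorded on days 1, 4, 14 and 35. One-way ANOVA.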

Rattus norvegicus [6] = test: Antioxidant activity in fasted STZ-induced diabetic Wistar rat model assessed as increase in high glucose induced ROS production in pancreas by measuring minimum fractional index at 10 mg/kg, po administration for 21 days; assay type: functional; settings: time 21 day
How it was run: (§1)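 Rat pancreas mashed through a 70 μm strainer in FACS buffer. Processed by centrifugation (300 × g and 800 × g, 21 °C), 42% Percoll and 5 min RBC lysis. Cells washed, stained with DCFH-DA, and ROS read on a flow cytometer.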

Rattus norvegicus [7] = test: Antioxidant activity in fasted STZ-induced diabetic Wistar rat model assessed as decrease in high glucose induced ROS production in pancreas by measuring minimum fractional index at 10 mg/kg, po administration for 21 days in presence of pioglitazone days and measured on day 35; assay type: functional; settings: time 21 day; how it was run: as §1
Rattus norvegicus [8] = species: Rattus norvegicus; test: (§2) Anti-diabetic activity in high glucose induced alpha-amylase expression in fasted STZ-induced diabetic Wistar rat model assessed as alpha- glucosidase level in pancreas by measuring minimum fractional index in presence of pioglitazone incubated for 23 hrs and measured after 24 hrs by flow cytometric analysis (reference value: 3063 +/- 149.2); assay type: functional
Rattus norvegicus [9] = species: Rattus norvegicus; test: as §2, with “alpha-amylase” for “alpha- glucosidase”, “2590 + 199.74)” for “3063 +/- 149.2)”; assay type: functional
[10] = Toxicity against STZ-induced diabetic Wistar rat model assessed as body weight loss in presence of pioglitazone at 10 mg/kg, po measured on day 14; assay type: organism-based; settings: in vivo
PANC-1 [11] = test: (§3) Anti-diabetic activity against high glucose induced human PANC-1 cells assessed as decrease in glucose induced alpha-glucosidase expression by measuring by measuring minimum fractional index at 5 uM incubated for 23 hrs and measured after 24 hrs by flow cytometric analysis (reference value: 4361 +/- 257.83); assay type: functional
PANC-1 [12] = test: as §3, with “alpha-amylase” for “alpha-glucosidase”, “2887” for “4361”, “95.87)” for “257.83)”; assay type: functional

Compound	Activity (PANC-1 [1])	IC50 [2] [µM]	IC50 [3] [µM]	Activity_index (PANC-1 [4])	also measured
CCOc1cc(/C=C2\SC(=O)N(Cc3cccc([N+](=O)[O-])c3)C2=O)ccc1OS(=O)(=O)c1ccc(C)cc1	Non-toxic	48.7	42.24	957	
O=C1/C(=C2/SC(=O)N(Cc3cccc([N+](=O)[O-])c3)C2=O)Nc2ccccc21	Non-toxic	44	58.44	3041	
CCOc1cc(/C=C2\SC(=O)N(Cc3cccc([N+](=O)[O-])c3)C2=O)ccc1OCc1ccccc1	Non-toxic	55.6	31.2	898	
CCOc1cc(/C=C2\SC(=O)N(Cc3cccc([N+](=O)[O-])c3)C2=O)ccc1OCc1ccc([N+](=O)[O-])cc1	Non-toxic	93.5	38.33	676	
CCOc1cc(/C=C2\SC(=O)N(Cc3cccc([N+](=O)[O-])c3)C2=O)ccc1OCc1ccc(Cl)cc1	Non-toxic	126	96.15	4225	
CCOc1cc(/C=C2\SC(=O)N(Cc3cccc([N+](=O)[O-])c3)C2=O)ccc1OCc1ccc(F)cc1	Non-toxic	60.1	46.51	2438	
O=C1/C(=C2/SC(=O)N(Cc3cccc([N+](=O)[O-])c3)C2=O)Nc2ccc(Br)cc21	Non-toxic	61	68.76	2982	
CN(N=O)C(=O)N[C@@H]1[C@@H](O)[C@H](O)[C@@H](CO)O[C@@H]1O [STREPTOZOSIN]					Activity [5]: Toxic; Activity_index (Rattus norvegicus [6]): 3762; Activity_index (Rattus norvegicus [7]): 221; Activity_index (Rattus norvegicus [8]): 720; Activity_index (Rattus norvegicus [9]): 230; Activity [10]: Toxic
CCOc1cc(/C=C2\SC(=O)N(Cc3cccc([N+](=O)[O-])c3)C2=O)ccc1OCc1cccc([N+](=O)[O-])c1	Non-toxic	64.8	99.1	4225	
CCOc1cc(/C=C2\SC(=O)N(Cc3cccc([N+](=O)[O-])c3)C2=O)ccc1OCc1ccc(C)cc1	Non-toxic	54.2	20.31	230	
O=C1/C(=C2/SC(=O)N(Cc3cccc([N+](=O)[O-])c3)C2=O)Nc2ccc(Cl)cc21	Non-toxic	50.8	53.18	3063	
C[C@H]1O[C@H](O[C@H]2[C@H](O)[C@@H](O)[C@@H](O[C@H]3[C@H](O)[C@@H](O)C(O)O[C@@H]3CO)O[C@@H]2CO)[C@H](O)[C@@H](O)[C@@H]1N[C@H]1C=C(CO)[C@@H](O)[C@H](O)[C@H]1O (some centres undefined) [ACARBOSE]				149	Activity index (PANC-1 [11]): 170; Activity index (PANC-1 [12]): 114

From ChEMBL document CHEMBL6074625, “Thiazolidine-2,4-dione hybrids as dual alpha-amylase and alpha-glucosidase inhibitors: design, synthesis, in vitro and in vivo anti-diabetic evaluation” (RSC Med Chem, 2024)
